Target: urease (Canavalia ensiformis, UniProt P07374)
Assay: Urease inhibition assay
Format: biochemical
Method in brief: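 Test compound was preincubated with urease (enzyme solution 5 U ml−1) in buffer for 10 min at 37 °C. Alkaline and phenolic reagents were then added, and absorbance was read at 625 nm. Thiourea served as the standard inhibitor. Assays were run in triplicate. % inhibition = (A control − A sample)/A control × 100. IC50 was obtained by non-linear regression of % inhibition against concentration.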

Chain of urease (P07374 whole entry, looked up): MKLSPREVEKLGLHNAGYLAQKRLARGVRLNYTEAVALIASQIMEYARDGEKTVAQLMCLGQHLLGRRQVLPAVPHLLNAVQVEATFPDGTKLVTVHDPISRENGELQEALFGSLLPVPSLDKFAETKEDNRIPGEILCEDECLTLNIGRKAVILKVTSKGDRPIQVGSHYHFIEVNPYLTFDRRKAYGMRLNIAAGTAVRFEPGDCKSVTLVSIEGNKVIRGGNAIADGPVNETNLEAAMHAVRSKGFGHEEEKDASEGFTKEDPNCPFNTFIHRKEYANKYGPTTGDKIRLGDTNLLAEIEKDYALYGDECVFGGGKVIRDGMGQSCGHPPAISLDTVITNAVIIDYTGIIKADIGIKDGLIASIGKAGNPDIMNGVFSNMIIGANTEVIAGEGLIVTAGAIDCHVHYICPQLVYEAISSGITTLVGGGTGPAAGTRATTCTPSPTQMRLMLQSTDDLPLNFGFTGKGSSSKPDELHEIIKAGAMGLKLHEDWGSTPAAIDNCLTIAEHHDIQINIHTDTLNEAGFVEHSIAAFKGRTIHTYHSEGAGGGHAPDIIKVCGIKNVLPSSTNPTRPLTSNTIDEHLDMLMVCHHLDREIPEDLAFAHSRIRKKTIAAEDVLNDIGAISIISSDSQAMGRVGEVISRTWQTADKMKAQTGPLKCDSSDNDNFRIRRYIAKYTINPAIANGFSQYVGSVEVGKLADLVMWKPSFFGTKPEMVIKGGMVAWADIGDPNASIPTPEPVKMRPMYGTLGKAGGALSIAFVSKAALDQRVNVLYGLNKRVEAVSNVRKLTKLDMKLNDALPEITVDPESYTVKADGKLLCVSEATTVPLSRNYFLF

IC50	SMILES
13 ± 0.2 µM	CC(c1ccc(-c2ccccc2)c(F)c1)c1nnc(-c2ccc(Br)cc2)o1 (stereo not drawn) [Compound 21, 2-(4-Bromophenyl)-5-(1-(2-fluoro-[1,1′-biphenyl]-4-yl)ethyl)-1,3,4-oxadiazole]
35 ± 1.5 µM	COc1ccc(OC)c(-c2nnc(C(C)c3ccc(-c4ccccc4)c(F)c3)o2)c1 (stereo not drawn) [Compound 25, 2-(2,5-Dimethoxyphenyl)-5-(1-(2-fluoro-[1,1′-biphenyl]-4-yl)ethyl)-1,3,4-oxadiazole]
74 ± 1.3 µM	CCOc1ccc(-c2nnc(C(C)c3ccc(-c4ccccc4)c(F)c3)o2)c(OC)c1 (stereo not drawn) [Compound 12, 2-(4-Ethoxy-2-methoxyphenyl)-5-(1-(2-fluoro-[1,1′-biphenyl]-4-yl)ethyl)-1,3,4-oxadiazole]
20 ± 0.5 µM	CC(c1ccc(-c2ccccc2)c(F)c1)c1nnc(-c2ccc(O)c(O)c2O)o1 (stereo not drawn) [Compound 6, 4-(5-(1-(2-Fluoro-[1,1′-biphenyl]-4-yl)ethyl)-1,3,4-oxadiazol-2-yl) benzene-1,2,3-triol]
36 ± 1.2 µM	COc1ccc(-c2nnc(C(C)c3ccc(-c4ccccc4)c(F)c3)o2)c(Cl)c1OC (stereo not drawn) [Compound 17, 2-(2-Chloro-3,4-dimethoxyphenyl)-5-(1-(2-fluoro-[1,1′-biphenyl]-4-yl)ethyl)-1,3,4-oxadiazole]
37 ± 1.4 µM	COc1cc(-c2nnc(C(C)c3ccc(-c4ccccc4)c(F)c3)o2)cc(OC)c1Br (stereo not drawn) [Compound 23, 2-(4-Bromo-3,5-dimethoxyphenyl)-5-(1-(2-fluoro-[1,1′-biphenyl]-4-yl)ethyl)-1,3,4-oxadiazole]
12 ± 0.9 µM	COc1ccccc1-c1nnc(C(C)c2ccc(-c3ccccc3)c(F)c2)o1 (stereo not drawn) [Compound 20, 2-(1-(2-Fluoro-[1,1′-biphenyl]-4-yl)ethyl)-5-(2-methoxyphenyl)-1,3,4-oxadiazole]
16 ± 0.9 µM	COc1cc(-c2nnc(C(C)c3ccc(-c4ccccc4)c(F)c3)o2)ccc1F (stereo not drawn) [Compound 13, 2-(4-Fluoro-3-methoxyphenyl)-5-(1-(2-fluoro-[1,1′-biphenyl]-4-yl)ethyl)-1,3,4-oxadiazole]
31 ± 1.4 µM	COc1ccc(-c2nnc(C(C)c3ccc(-c4ccccc4)c(F)c3)o2)c(F)c1 (stereo not drawn) [Compound 22, 2-(2-Fluoro-4-methoxyphenyl)-5-(1-(2-fluoro-[1,1′-biphenyl]-4-yl)ethyl)-1,3,4-oxadiazole]
39 ± 1.2 µM	CC(c1ccc(-c2ccccc2)c(F)c1)c1nnc(-c2cccc3ccccc23)o1 (stereo not drawn) [Compound 5, 2-(1-(2-Fluoro-[1,1′-biphenyl]-4-yl)ethyl)-5-(naphthalen-1-yl)-1,3,4-oxadiazole]
12 ± 0.1 µM	Cc1ccc(-c2nnc(C(C)c3ccc(-c4ccccc4)c(F)c3)o2)s1 (stereo not drawn) [Compound 30, 2-(1-(2-Fluoro-[1,1′-biphenyl]-4-yl)ethyl)-5-(5-methylthiophen-2-yl)-1,3,4-oxadiazole]
31 ± 1.2 µM	COc1cccc(OC)c1-c1nnc(C(C)c2ccc(-c3ccccc3)c(F)c2)o1 (stereo not drawn) [Compound 15, 2-(2,6-Dimethoxyphenyl)-5-(1-(2-fluoro-[1,1′-biphenyl]-4-yl)ethyl)-1,3,4-oxadiazole]
41 ± 1.4 µM	CC(c1ccc(-c2ccccc2)c(F)c1)c1nnc(-c2ccc(-c3ccccc3)c(F)c2)o1 (stereo not drawn) [Compound 29, 2-(2-Fluoro-[1,1′-biphenyl]-4-yl)-5-(1-(2-fluoro-[1,1′-biphenyl]-4-yl)ethyl)-1,3,4-oxadiazole]
35 ± 1.2 µM	CCOc1cc(-c2nnc(C(C)c3ccc(-c4ccccc4)c(F)c3)o2)ccc1OC (stereo not drawn) [Compound 14, 2-(3-Ethoxy-4-methoxyphenyl)-5-(1-(2-fluoro-[1,1′-biphenyl]-4-yl)ethyl)-1,3,4-oxadiazole]
41 ± 1.2 µM	CC(c1ccc(-c2ccccc2)c(F)c1)c1nnc(-c2cc([N+](=O)[O-])ccc2Cl)o1 (stereo not drawn) [Compound 11, 2-(2-Chloro-5-nitrophenyl)-5-(1-(2-fluoro-[1,1′-biphenyl]-4-yl)ethyl)-1,3,4-oxadiazole]
72 ± 1.2 µM	COc1ccc(Br)cc1-c1nnc(C(C)c2ccc(-c3ccccc3)c(F)c2)o1 (stereo not drawn) [Compound 9, 2-(5-Bromo-2-methoxyphenyl)-5-(1-(2-fluoro-[1,1′-biphenyl]-4-yl)ethyl)-1,3,4-oxadiazole]
34 ± 2.4 µM	CSc1ccc(-c2nnc(C(C)c3ccc(-c4ccccc4)c(F)c3)o2)cc1 (stereo not drawn) [Compound 27, 2-(1-(2-Fluoro-[1,1′-biphenyl]-4-yl)ethyl)-5-(4-(methylthio)phenyl)-1,3,4-oxadiazole]
16 ± 0.1 µM	CC(c1ccc(-c2ccccc2)c(F)c1)c1nnc(-c2ccccc2N)o1 (stereo not drawn) [Compound 7, 2-(5-(1-(2-Fluoro-[1,1′-biphenyl]-4-yl)ethyl)-1,3,4-oxadiazol-2-yl) aniline]
14 ± 0.3 µM	CC(c1ccc(-c2ccccc2)c(F)c1)c1nnc(-c2ccc(O)c(Br)c2)o1 (stereo not drawn) [Compound 28, 2-Bromo-4-(5-(1-(2-fluoro-[1,1′-biphenyl]-4-yl)ethyl)-1,3,4-oxadiazol-2-yl)phenol]
41 ± 1.2 µM	CC(c1ccc(-c2ccccc2)c(F)c1)c1nnc(-c2cccc([N+](=O)[O-])c2)o1 (stereo not drawn) [Compound 8, 2-(1-(2-Fluoro-[1,1′-biphenyl]-4-yl)ethyl)-5-(3-nitrophenyl)-1,3,4-oxadiazole]
20 ± 0.5 µM	COc1ccc(-c2nnc(C(C)c3ccc(-c4ccccc4)c(F)c3)o2)c(OC)c1OC (stereo not drawn) [Compound 10, 2-(2,3,4-Trimethoxyphenyl)-5-(1-(2-fluoro-[1,1′-biphenyl]-4-yl)ethyl)-1,3,4-oxadiazole]
12 ± 0.1 µM	CC(c1ccc(-c2ccccc2)c(F)c1)c1nnc(-c2cccc(C(F)(F)F)c2)o1 (stereo not drawn) [Compound 26, 2-(1-(2-Fluoro-[1,1′-biphenyl]-4-yl)ethyl)-5-(3-(trifluoromethyl)phenyl)-1,3,4-oxadiazole]
16 ± 0.3 µM	COc1cc(-c2nnc(C(C)c3ccc(-c4ccccc4)c(F)c3)o2)ccc1Oc1ccccc1 (stereo not drawn) [Compound 19, 2-(1-(2-Fluoro-[1,1′-biphenyl]-4-yl)ethyl)-5-(3-methoxy-4-phenoxyphenyl)-1,3,4-oxadiazole]
15 ± 0.3 µM	CC(c1ccc(-c2ccccc2)c(F)c1)c1nnc(-c2ccccc2[N+](=O)[O-])o1 (stereo not drawn) [Compound 32, 2-(1-(2-Fluoro-[1,1′-biphenyl]-4-yl)ethyl)-5-(2-nitrophenyl)-1,3,4-oxadiazole]
13 ± 0.1 µM	CC(c1ccc(-c2ccccc2)c(F)c1)c1nnc(-c2ccc(Br)cc2F)o1 (stereo not drawn) [Compound 24, 2-(4-Bromo-2-fluorophenyl)-5-(1-(2-fluoro-[1,1′-biphenyl]-4-yl)ethyl)-1,3,4-oxadiazole]
13 ± 0.2 µM	CC(c1ccc(-c2ccccc2)c(F)c1)c1nnc(-c2ccc([N+](=O)[O-])cc2)o1 (stereo not drawn) [Compound 16, 2-(1-(2-Fluoro-[1,1′-biphenyl]-4-yl)ethyl)-5-(4-nitrophenyl)-1,3,4-oxadiazole]
15 ± 0.3 µM	CC(c1ccc(-c2ccccc2)c(F)c1)c1nnc(-c2cccc(O)c2O)o1 (stereo not drawn) [Compound 31, 3-(5-(1-(2-Fluoro-[1,1′-biphenyl]-4-yl)ethyl)-1,3,4-oxadiazol-2-yl)benzene-1,2-diol]

— paper PMC10464598 (RSC Advances, 2023)
